SMARCA2 activ: increases SMARCA2 function in MMTV reporter cells; AID 652017; MG213 cells, MMTV-luciferase reporter, dexamethasone, overnight; activation, % at 9.1 µM; 1% of 370,000 active; in the data active = activation above about 7.8%;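 note: 0% = vehicle wells and 100% = reference activator wells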
SR-BI uptake up: SR-BI HDL lipid transfer activation; CHO ldlA[mSR-BI] cells, DiI-HDL uptake fluorescence, 3 h; 100 = double the neutral-control signal; activation, % at 12.5 µM; 0.096% of 320,000 active;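 active = mean replicate activation of at least 60% and every replicate at or above 60%; inconclusive = mean or all-replicate condition met, but not both; inactive = mean below 60% and not all replicates reaching 60%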;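 note: 0% = median plate neutral-control signal and 100% = twice that signal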
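material = CHO ldlA[mSR-BI] cells | medium = Ham's F12 with 0.5% BSA, HEPES 25 mM, pH 7.4 | reagent = fluorescent DiI-HDL, 10 µg/mL final | compound dosing = single-point compound dose | incubation = 3 h, 37 °C | measured by = bottom-read fluorescence, 550/595 nm | measure = HDL uptake via cellular fluorescence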
Yeast superoxide: yeast age-related superoxide inhibition as caloric restriction mimetic; S. cerevisiae aged cells, superoxide DHE fluorescence; hits give low values; 0.18% of 330,000 active; superoxide response (% of plate mean), % at 10 µM; AID 2690;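 active = superoxide response under a set limit, about three screen SD below normal, cut at about 65% in these data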;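 note: yeast aged for seven days with compound at 30 °C before DHE staining; 100% = average MFI of all compound-treated wells on the plate with controls excluded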
SR-BI HDL uptake: inhibitors of mouse SR-BI mediated HDL lipid uptake | 0.96% of 320,000 active | inhibition, % at 12.5 µM | Q61009 | ldlA[mSR-BI] CHO cells, DiI-HDL uptake fluorescence, 3 h;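 active = mean replicate inhibition of at least 70% and a set share of replicates each scoring 70 or more; inconclusive = meets just one of the two criteria; inactive = fails both criteria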;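 note: 0% = median of neutral control wells and 100% = median of positive control wells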
AHR act: activates the human aryl hydrocarbon receptor | P35869 | AHR-responsive luciferase reporter cells, luminescence | activation, % at 5 µM | 2.5% of 320,000 active | AID 2796; in the data active = activation above about 47%;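 note: 0% = vehicle wells and 100% = reference agonist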
Target sequence (P35869 whole entry, looked up): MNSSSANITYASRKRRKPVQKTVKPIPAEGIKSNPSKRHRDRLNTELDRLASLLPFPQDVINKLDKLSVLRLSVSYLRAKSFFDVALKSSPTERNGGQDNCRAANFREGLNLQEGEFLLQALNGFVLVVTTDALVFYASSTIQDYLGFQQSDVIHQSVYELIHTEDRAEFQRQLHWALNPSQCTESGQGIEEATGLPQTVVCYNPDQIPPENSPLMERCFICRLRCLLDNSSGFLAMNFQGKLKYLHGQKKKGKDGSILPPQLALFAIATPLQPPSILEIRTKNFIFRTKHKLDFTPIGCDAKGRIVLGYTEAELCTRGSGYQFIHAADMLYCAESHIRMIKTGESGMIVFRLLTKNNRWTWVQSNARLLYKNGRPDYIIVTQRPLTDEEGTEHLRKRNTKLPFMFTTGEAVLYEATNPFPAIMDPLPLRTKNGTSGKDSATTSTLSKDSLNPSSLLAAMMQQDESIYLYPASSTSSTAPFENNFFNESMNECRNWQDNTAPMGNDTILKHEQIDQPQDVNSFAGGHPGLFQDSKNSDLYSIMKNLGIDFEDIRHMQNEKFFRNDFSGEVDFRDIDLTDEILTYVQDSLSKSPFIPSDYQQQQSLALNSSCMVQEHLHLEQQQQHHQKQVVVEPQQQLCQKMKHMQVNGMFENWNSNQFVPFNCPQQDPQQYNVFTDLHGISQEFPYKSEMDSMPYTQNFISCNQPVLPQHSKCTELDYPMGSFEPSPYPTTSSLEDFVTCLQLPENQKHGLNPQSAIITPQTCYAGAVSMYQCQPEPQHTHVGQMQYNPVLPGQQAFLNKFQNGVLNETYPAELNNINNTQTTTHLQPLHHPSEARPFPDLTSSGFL
Hep lipid drop: hepatic lipid droplet formation modulation; AML12 mouse hepatocytes, oleate lipid droplets, BODIPY imaging; inhibition, % at 6.5 µM; 0.4% of 240,000 active;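 active = lipid droplet intensity inhibited by at least 50%, with more than 500 cells counted; inconclusive = wells with under 300 cells, treated as cytotoxic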
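Material: mouse AML12 hepatocyte cell line, fixed after treatment; Timing: compound with oleate, overnight; Technique: high-content imaging of BODIPY-stained droplets and DAPI nuclei; Probe or stimulus: oleate, 100 µM final; Dosing: compound at 6.5 µM only.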
* marks the source's active call; other numbers are inactive results; ? = inconclusive; · = no result shown. Most compounds without a hit are left out; they make up all but 4.3% or so of the library.

SMILES	SMARCA2 activ	SR-BI uptake up	Yeast superoxide	SR-BI HDL uptake	AHR act	Hep lipid drop
O=C(NC1CCCC1)C1(C(=O)C2CC2)CC(c2ccccc2C(F)(F)F)=NO1 (configuration not stated)	-2.3	·	·	·	·	·
O=C(N/N=C/c1cc(Br)ccc1O)c1ccccc1Cl	-3.2	-84.2	98.7	84.2*	14.4	-1.1
Cc1ccc(-n2nc(C)c3c2OC(N)=C(C#N)C3c2ccoc2)cc1 (configuration not stated)	-2.2	8.6	98.4	-8.6	51.0*	·
CCNC(=S)Nc1cc2oc3ccccc3c2cc1OC	-0.7	-83.9	89.0	83.9*	70.1*	-2.0
O=C(O)CCCNc1c(C(=O)Nc2ccc(Cl)cc2)cc([N+](=O)[O-])cc1[N+](=O)[O-]	-0.1	-4.6	141.7	4.6	56.3*	2.6
CCOC(=O)c1cccc(NC(=O)CN(C)S(=O)(=O)c2ccc(Br)s2)c1	-3.6	·	·	·	·	·
O=C(NC(=S)NCc1ccccc1)c1ccccc1	-1.8	65.0*	101.4	-65.0	-1.4	-5.9
c1ccc(-c2nnc(-c3ccccc3)o2)cc1	5.4	19.6	85.1	-19.6	58.8*	·
CC1=NN(c2ccccc2)C(=O)C1=Cc1ccccc1	-3.6	·	·	·	·	·
Cc1ccc(-n2[nH]c(C)c(/C=N/c3ccccn3)c2=O)cc1	-1.6	8.5	93.3	-8.5	11.0	·
COc1ccc(N/C=C(\C#N)c2nc3ccccc3n2C)c(OC)c1	4.6	-59.5	90.1	59.5	109.3*	·
CCCCCCCCN1C(=O)[C@@H](CC(=O)NCCCN2CCCC2=O)C[C@@]2(C(=O)OC)C1=C[C@H](C(C)(C)C)O[C@@H]2C	-1.3	·	·	·	·	·
COc1ccccc1C(=O)N1CCC2CCN(C(=O)OC(C)(C)C)C2C1 (configuration not stated)	-5.8	·	·	·	·	·
C[C@@H]1C(=O)N2N=Cc3cc4ccccc4cc3[C@H]2N2N=Cc3cc4ccccc4cc3[C@@H]12	-2.5	·	·	·	·	·
COc1nc(-c2ccncc2)nc2ccccc12	-1.2	-26.1	98.2	26.1	75.4*	·
C[C@@H](NC(=O)/C(C#N)=C/c1ccc(O)c(O)c1)c1ccccc1	-4.7	2.4	107.1	-2.4	1.3	·
C=CCc1c(C)nc(-c2ccccc2)nc1N/N=C(\C)c1ccc(N)cc1	-0.6	4.1	89.3	-4.1	51.0*	-11.9
CCC(=O)Nc1nnc(CCc2ccccc2)s1	-0.3	-2.9	83.5	2.9	2.9	5.6
O=c1c2cc(Br)ccc2nc(-c2ccccc2)n1O	0.7	19.0	112.2	-19.0	47.6*	·
COc1ccc(C(=O)NN/C(C)=C/C(=O)c2ccccc2)cc1	-1.0	-17.2	103.3	17.2	10.4	-0.1
O=c1cc[nH]c2c1ccc1c(=O)cc[nH]c12	1.9	16.3	86.8	-16.3	3.6	·
O=C(Nc1ccc(NC(=O)c2cc3ccccc3o2)cc1)c1ccc2c(c1)OCCO2	0.9	-73.2	101.5	73.2*	-11.4	17.3
COc1ccc(CCNc2nc(-c3ccncc3)cs2)cc1OC	1.8	·	90.3	·	66.4*	-0.6
CCCCc1c(-c2ccccc2OC)ncn1Cc1ccc(OC)cc1	-6.6	·	·	·	·	·
CC(Oc1cccnc1[N+](=O)[O-])C(=O)Nc1ccc(Cl)cn1 (configuration not stated)	2.6	-19.1	99.8	19.1	56.3*	·
SMILES	SMARCA2 activ	SR-BI uptake up	Yeast superoxide	SR-BI HDL uptake	AHR act	Hep lipid drop
CCCN1CCCCC(NC(=O)c2ccc(Cl)cc2Cl)C1=O (configuration not stated)	0.0	·	·	·	·	·
Cc1cc2nn(-c3cccc4ccccc34)nc2cc1NC(=O)c1cccs1	-0.1	-48.8	110.4	48.9	57.1*	·
CC[C@@H](CCC1CCCCC1)CN(c1ccccc1)S(C)(=O)=O	-2.3	·	·	·	·	·
CC(=O)Nc1ccc(S(=O)(=O)N(C)c2ccc(O)cc2)cc1	0.7	-10.3	94.4	10.3	0.7	·
Cc1cc(N)n2ncc(-c3ccccc3)c2n1	5.8	-15.8	100.1	15.8	61.2*	6.3
COc1cc(F)cc(-c2ccc3c(c2)c(-c2cccs2)c(-c2cc(OC)cc(OC)c2)n3C)c1	-0.2	-36.8	114.7	36.8	1.3	·
CN(C)c1ccc(C2C3CCCc4ccccc4C3=NN2C)cc1 (configuration not stated)	0.9	-28.1	85.5	28.1	60.6*	3.8
COc1ccc(N=NC2=C(O)CC(C)(C)CC2=O)cc1	-0.2	22.4	125.6	-22.4	-0.6	·
O=C1N2Cc3ccccc3C2CS(=O)(=O)N1Cc1ccccc1 (configuration not stated)	-1.6	·	·	·	·	·
COC(=O)[C@]12C[C@H](CC(=O)NCc3ccc(C)o3)C(=O)N(CCc3ccc(OC)c(OC)c3)C1=C[C@H](C(C)C)O[C@@H]2C1CC1	-0.9	·	·	·	·	·
CC[C@]12c3[nH]c4ccc(Cl)cc4c3CCN1C(=O)[C@@H](CC(=O)NCc1ccc(OC)c(OC)c1)C[C@@H]2C(=O)N1CCN(C(=O)c2ccco2)CC1	-4.1	-78.1	85.8	78.1*	·	·
COc1ccccc1CCn1cnc2c3cc(C)ccc3n(C)c2c1=O	-2.1	0.2	105.4	37.1	67.8*	·
Cc1cccc(-c2cc3nc(C)cc(NCCCn4ccnc4)n3n2)c1	-2.8	-3.0	93.7	3.0	48.2*	4.4
O=[N+]([O-])c1ccc(CSc2nnc(-c3cccc(Cl)c3)n2Cc2ccco2)cc1	-7.0	·	·	·	·	·
CCc1cccc(NC(=O)Cn2c(=O)n(CCC(=O)NCC3CCCO3)c(=O)c3cc(OC)c(OC)cc32)c1 (configuration not stated)	0.2	378.9*	109.0	-378.9	2.4	-2.4
COC(=O)c1ccc(C(=O)Nc2nc3cc(N)c(C)cc3s2)cc1	-0.3	-80.9	76.7	80.9*	6.0	28.0
COc1ccc(OC)c(C(=O)CSc2nnc(-c3cccs3)n2C)c1	0.9	4.1	97.0	-4.1	-1.2	-1.7
COC(=O)Cc1c(O)ccn(CCc2ccc(OC)c(OC)c2)c1=O	-3.1	0.7	82.9	-0.7	1.0	6.4
CCC1CN(C(=O)N2CCC(C(=O)NCCc3ccc(OC)cc3OC)CC2)c2ccccc2O1 (configuration not stated)	-1.4	-78.2	100.4	78.2*	2.2	-1.0
CCOc1ccc(-n2c(N)c(-c3nc4ccccc4[nH]3)sc2=S)cc1	1.4	-31.4	114.0	31.4	72.0*	-7.3
COc1ccc(/C=N/NC(=O)c2cccc(C(=O)N/N=C/c3ccc(OC)cc3)n2)cc1	-0.5	1.8	102.8	-1.8	5.3	·
O=C(Cc1cccc(NC(=O)C2CCCN(C(=O)CCc3ccccc3)C2)c1)Nc1cccc(C(=O)N2CCCC2)c1 (configuration not stated)	-0.9	-77.5	96.8	77.5*	0.3	·
COc1ccc(-c2csc(Nc3cc(C)ccn3)n2)cc1OC	-1.4	·	106.1	·	-2.7	3.7
COc1cccc2cc(-c3nc4ccccc4[nH]3)c(=O)oc12	2.1	-12.2	88.3	12.2	71.6*	8.3
COc1ccccc1NC(=S)NCCc1c[nH]c2ccccc12	0.9	-31.6	91.6	31.6	30.4	·
Cc1cc(C)c2cc(C(=O)Nc3ccccc3)[nH]c2c1	0.0	-45.7	103.4	45.7	47.2*	·
Cn1c2ccccc2c2cc(C(=O)N3CCN(CCO)CC3)sc21	-0.5	-15.9	103.0	15.9	68.4*	-6.2

Bioassay records (PubChem BioAssay)
